A short description of data set [1]: Volume of distribution at steady state in BALB/C mouse at 1 mg/kg, iv by LC-MS/MS analysis. Format: ADME, organism-based. As to conditions: in vivo, read-out: Vdss. In outline: (§1)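 Male BALB/C mice given single doses of 1 mg/kg iv (5% DMSO, 40% PEG400, 55% saline), or 2 or 14.5 mg/kg po (1% RC-591 in water). Blood taken at set times into sodium heparin and plasma separated at 4 °C; livers from po groups taken right after bleeding, rinsed and blotted. Plasma and liver levels measured by LC–MS/MS.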

The nature of data set [2]: AUC (0 to t) in BALB/C mouse plasma at 14.5 mg/kg, po administered as single dose by LC-MS/MS analysis. As to conditions: in vivo. Format: ADME, organism-based.
Data set [3] in a line: Oral bioavailability in cynomolgus monkey. Format: ADME, organism-based, Macaca fascicularis. As to conditions: in vivo.
For data set [4], the system named is Mus musculus. Description: AUC (0 to infinity) in BALB/C mouse plasma at 2 mg/kg, po administered as single dose by LC-MS/MS analysis. The format is ADME, organism-based. On the set-up: dose 2 mg/kg, route oral, time infinity. As to conditions: in vivo.
Data set [5] is described as follows: Cmax in BALB/C mouse plasma at 1 mg/kg, iv administered as single dose by LC-MS/MS analysis. Format: ADME, organism-based. On the set-up: dose 1 mg/kg, route intravenous. In short, it runs like this:
as §1

Data set [6] in a line: Dissociation constant, pKa of the compound. Format: physicochemical.
Data set [7] is described as follows: Oral bioavailability in BALB/C mouse at 2 mg/kg administered as single dose by LC-MS/MS analysis. Format: ADME, organism-based. As to conditions: in vivo. In outline: as §1
Data set [8] concerns Mus musculus. Briefly: AUC (0 to infinity) in BALB/C mouse plasma at 1 mg/kg, iv administered as single dose by LC-MS/MS analysis. Format: ADME, organism-based. On the set-up: dose 1 mg/kg, route intravenous, time infinity. As to conditions: in vivo.
The nature of data set [9]: Cmax in BALB/C mouse liver at 14.5 mg/kg, po administered as single dose by LC-MS/MS analysis. Set-up: dose 14.5 mg/kg, route oral. Format: ADME, organism-based. In short, it runs like this:
as §1

Data set [10] can be described thus: Lipophilicity, log D of the compound. The format is physicochemical. As to conditions: octanol/water.
A short description of data set [11]: Cmax in BALB/C mouse plasma at 2 mg/kg, po administered as single dose by LC-MS/MS analysis. The format is ADME, organism-based. Set-up: dose 2 mg/kg, route oral. In short, it runs like this:
as §1

The nature of data set [12]: Apparent permeability across apical to basolateral side in human Caco2 cells at 10 uM after 1 hr. As to conditions: Caco-2. The format is ADME, cell-based. In outline:
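Caco-2 monolayers; 10 µM compound in pH 7.4 HBSS added to apical side (A→B) or basolateral side (B→A), receiver holding pH 7.4 HBSS with 1% DMSO. Incubated 1 h at 37 °C, 5% CO2, 95% humidity. Drug amounts on both sides measured and permeability calculated for each direction.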

Data set [13] can be described thus: Cmax in BALB/C mouse plasma at 14.5 mg/kg, po administered as single dose by LC-MS/MS analysis. The format is ADME, organism-based. On the set-up: dose 14.5 mg/kg, route oral. In short, it runs like this:
as §1

A short description of data set [14]: AUC (0 to t) in BALB/C mouse liver at 14.5 mg/kg, po administered as single dose by LC-MS/MS analysis. Format: ADME, organism-based. As to conditions: in vivo.
Data set [15] in a line: Ratio of AUC (0 to t) in BALB/C mouse liver to plasma at 14.5 mg/kg, po administered as single dose by LC-MS/MS analysis. Format: ADME, organism-based. As to conditions: read-out: Ratio AUC.

One may read the bioavailability as dose-corrected exposure relative to a reference, in per cent. Broadly, the Cmax is the peak of the concentration-time curve. By pKa is commonly meant the pH at which an ionisable group is half protonated. A word on the logD: it is lipophilicity at a set pH, counting ionised and neutral species. The term Papp A→B denotes the apparent permeability from the apical to the basolateral side of a cell layer. Regarding `COCCCOc1cc2c(cc1OC)-c1cc(=O)c(C(=O)O)cn1[C@H](C(C)C)C2`, the Vd in data set [1] was found to be 2.07 L/kg. For the same compound, the AUCt in [2] is 4366 ng·mL·h; in data set [14], 17265 ng·mL·h. In addition, the results for the bioavailability in data set [3] and in data set [7] were 57% and 62%, respectively. Further, the AUC in [4] was 490 ng·mL·h; in data set [8], 398 ng·mL·h. Besides, the peak concentration (Cmax) is 466 ng/mL in data set [5], 11000 ng/mL in [9], 322 ng/mL in [11] and 2040 ng/mL in data set [13]. In [6], this compound came in with a pKa of 5.79. Also, the logD in [10] stood at 1.28. For the same compound, the Papp A→B at 1 h, 10 µM in [12] is 12.8 ×10⁻⁶ cm/s. Besides, the Kp in data set [15] was determined as 4.

The values above are taken from ChEMBL document CHEMBL4265974, “Discovery of RG7834: The First-in-Class Selective and Orally Available Small Molecule Hepatitis B Virus Expression Inhibitor with Novel Mechanism of Action” (J Med Chem, 2018).
